The subject of one experiment is L929. The experiment in a line: Cytotoxicity against mouse L-929 fibroblast cell line, by means of standard proliferation assay. It counts as functional, cell-based.
The next experiment concerns K562. The experiment in a line: Cytotoxicity against […] leukemic cell line, by means of standard proliferation assay. It counts as functional, cell-based. Particulars: Homo sapiens.
Experiment [1] addresses T1, Peptidyl-prolyl cis-trans isomerase FKBP1A (Homo sapiens, UniProt P62942). The experiment in a line: Compound was evaluated for its inhibitory effect on human FK506 binding protein 12 by means of protease-coupled PPIase assay. The method, boiled down:
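Recombinant hFKBP12 (14 nM) preincubated ≥5 min with effectors (0.01–200 μM, diluted from DMSO stocks, organic solvent usually below 0.1% v/v) in 35 mM HEPES pH 7.8. Reaction started with Suc-Ala-Phe-Pro-Phe-pNA (24.0 μM); α-chymotrypsin (410 μg/mL) as isomer-specific protease; 4-nitroaniline release read at 390 nm, 10 °C. First-order k_enz derived; IC50 from concentration dependence; mean ± SD of three determinations.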

Experiment [2] relates to Rattus norvegicus. The experiment in a line: Weight difference between EDL muscles of axotomized left hind limbs and corresponding right controls 10 weeks (dose=1 mg/kg). It is filed as functional, Muscle tissue. The method, boiled down:
(§1)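 Sciatic nerve of left hind leg lesioned (neurotomy) in 4-month-old female HAN:Wist rats under intramuscular Rompun (16 mg/kg)/Ketavet (125 mg/kg) anesthesia. Functional recovery scored from walking behavior. EDL muscle weights of the lesioned left limb and the unlesioned right limb compared, with weights related to protein concentration. Weight differences expressed as percentages relative to placebo; mean ± SD of n animals.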

Experiment [3] concerns Rattus norvegicus. The experiment in a line: Effect on Axonal Regeneration following sciatic nerve neurotomy at a dose of 1 mg/kg after 10 weeks. It counts as functional. A digest of the protocol:
as §1

Experiment [4] relates to Rattus norvegicus. The experiment in a line: Weight difference between EDL muscles of axotomized left hind limbs and corresponding right controls 8 weeks (dose=30 mg/kg). It counts as functional, Muscle tissue. A digest of the protocol:
(§2)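 Female HAN:Wist rats (4 months old) underwent left sciatic neurotomy with 30 mg/kg given locally at the lesion. EDL muscles were taken at 8 or 10 weeks and weighed relative to protein concentration. The % weight difference, lesioned left versus intact right limb, was expressed relative to placebo controls. Values are mean ± SD of n animals.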

Experiment [5] deals with Rattus norvegicus. The experiment in a line: Effect on Axonal Regeneration following sciatic nerve neurotomy at a dose of 30 mg/kg after 10 weeks. It is filed as functional. The method, boiled down: (§3)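 Left sciatic nerve cut (neurotomy) in 4-month-old female HAN:Wist rats under intramuscular Rompun/Ketavet anaesthesia. A single 30 mg/kg dose was applied at the lesion site. Walking behaviour was scored up to 8 or 10 weeks after surgery. Values are % increase in rate of functional recovery versus placebo-treated rats, given as mean ± SD of n animals.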

Experiment [6] has as its system Rattus norvegicus. The experiment in a line: Weight difference between EDL muscles of axotomized left hind limbs and corresponding right controls 10 weeks (dose=30 mg/kg). It is filed as functional, Muscle tissue. A digest of the protocol:
as §2

Experiment [7] concerns Rattus norvegicus. The experiment in a line: Effect on Axonal Regeneration following sciatic nerve neurotomy at a dose of 30 mg/kg after 8 weeks. It counts as functional. The method, boiled down: as §3
Experiment [8] is described as follows: Inhibition constant(Ki) for inhibition of PPIase activity of Escherichia coli FK506 binding protein 26 (Conc=1 uM) of FKBPs family. A digest of the protocol: (§4)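 Protease-coupled PPIase assay with α-chymotrypsin 410 μg/mL and Suc-Ala-Phe-Pro-Phe-pNA 24.0 μM. Enzyme was preincubated at least 5 min with inhibitor (0.01–200 μM) in 35 mM HEPES pH 7.8, DMSO usually below 0.1%. 4-Nitroaniline release was read at 390 nm, 10 °C, and first-order k_enz derived. Ki came from nonlinear competitive-inhibition fit; mean ± SD of three.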

Experiment [9] addresses Peptidyl-prolyl cis-trans isomerase NIMA-interacting 1 (Homo sapiens, UniProt Q13526). The experiment in a line: Inhibition constant(Ki) for inhibition of PPIase activity of human Peptidyl-prolyl cis-trans isomerase NIMA-interacting 1 (Conc=4 nM) of Parvulins family. The method, boiled down:
(§5)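 PPIase assay coupled to trypsin 210 μg/mL, using Suc-Ala-Phe-Pro-Arg-pNA 34.0 μM (SlyD) or Ac-Ala-Ala-Ser(P)-Pro-Arg-pNA 26.0 μM (hPin1). Enzyme was preincubated at least 5 min with inhibitor (0.01–200 μM) in 35 mM HEPES pH 7.8. Absorbance at 390 nm was followed at 10 °C, and first-order catalytic rate constants were fitted to a competitive model.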

The nature of experiment [10]: Inhibition constant(Ki) for inhibition of PPIase activity of Escherichia coli parvulin (Conc=6 nM) of Parvulins sfamily.
The target of experiment [11] is T1, Peptidyl-prolyl cis-trans isomerase FKBP1A. The experiment in a line: Inhibition constant(Ki) for inhibition of PPIase activity of human FK506 binding protein 12 (Conc=14 nM) of FKBPs family. The method, boiled down:
as §4

Experiment [12] in a line: Inhibition constant(Ki) for inhibition of PPIase activity of Escherichia coli SlyD (Conc=2 uM) of FKBPs family. The method, boiled down: as §5
Experiment [13] can be described thus: Inhibition constant(Ki) for inhibition of PPIase activity of Escherichia coli trigger factor (Conc=12 nM) of FKBPs family. The method, boiled down:
as §4

Experiment [14] is described as follows: Inhibition constant(Ki) for inhibition of PPIase activity of human Cyclophilin 18 (Conc=2 nM). The method, boiled down:
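hCyp18 was expressed recombinantly in E. coli and assayed for PPIase activity with α-chymotrypsin 410 μg/mL and Suc-Ala-Phe-Pro-Phe-pNA 24.0 μM. It was preincubated at least 5 min with 0.01–200 μM inhibitor in 35 mM HEPES pH 7.8. 4-Nitroaniline was monitored at 390 nm, 10 °C, and constants were obtained by competitive nonlinear fit.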

≈ marks a conversion by molar mass, not a printed value. Bounds are passed on as bounds.

T1 sequence (P62942 whole entry): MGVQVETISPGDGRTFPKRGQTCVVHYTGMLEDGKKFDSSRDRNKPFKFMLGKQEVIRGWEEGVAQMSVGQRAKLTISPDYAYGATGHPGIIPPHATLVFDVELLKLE
Chain of Peptidyl-prolyl cis-trans isomerase NIMA-interacting 1 (Q13526 whole entry): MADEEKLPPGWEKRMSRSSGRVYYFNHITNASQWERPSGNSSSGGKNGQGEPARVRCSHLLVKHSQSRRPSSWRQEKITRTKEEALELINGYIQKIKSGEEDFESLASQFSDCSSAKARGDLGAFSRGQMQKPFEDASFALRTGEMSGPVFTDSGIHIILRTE

Turning to `C[C@@H]1C[C@@H]([C@H](O)CC2CC(=O)N(C)C(=O)C2)C(=O)[C@@H](C)C1`, the results for the IC50 (in the experiment with L929; with K562; in experiment [1]) were over 200 µg/mL, 133 µg/mL (≈ 449 µM) and 124 µM, respectively.

Take `C[C@@H]1C[C@@H]([C@H](O)CC2CC(=O)N(Cc3ccccc3)C(=O)C2)C(=O)[C@@H](C)C1`: the IC50 is 135 µg/mL (≈ 364 µM) with L929, 81.6 µg/mL (≈ 220 µM) in the experiment with K562 and 117 µM in [1].

As for `C[C@@H]1C[C@@H]([C@H](O)CC2CC(=O)N(Cc3ccc(C#N)cc3)C(=O)C2)C(=O)[C@@H](C)C1`, the IC50 with L929 is 1.4 µg/mL (≈ 3.53 µM); with K562, 0.8 µg/mL (≈ 2.02 µM); in experiment [1], 68.2 µM.

In the experiment on Rattus norvegicus [2], `C=CC[C@@H]1/C=C(\C)C[C@H](C)C[C@H](OC)[C@H]2O[C@@](O)(C(=O)C(=O)N3CCCC[C@H]3C(=O)O[C@H](/C(C)=C/[C@@H]3CC[C@@H](O)[C@H](OC)C3)[C@H](C)[C@@H](O)CC1=O)[C@H](C)C[C@@H]2OC` [TACROLIMUS ANHYDROUS] gave a Weight difference of 18%. The Walking behaviour with Rattus norvegicus [3] stood at 100%.

For the molecule `CCOC(=O)CCCN1C(=O)CC(C[C@@H](O)[C@@H]2C[C@@H](C)C[C@H](C)C2=O)CC1=O`, the IC50 in the experiment on L929 stood at 145 µg/mL (≈ 366 µM); in the experiment on K562, 109 µg/mL (≈ 276 µM); in experiment [1], 22.3 µM.

Regarding `CCOC(=O)CN1C(=O)CC(C[C@@H](O)[C@@H]2C[C@@H](C)C[C@H](C)C2=O)CC1=O`, the Weight difference came out at 20% in the experiment with Rattus norvegicus [4] and 13% in the experiment with Rattus norvegicus [6]. Besides, the IC50 with L929 was found to be 76.7 µg/mL (≈ 209 µM); in the experiment on K562, 64.9 µg/mL (≈ 177 µM); in [1], 4.4 µM. Also, the Walking behaviour is on record as 14% in the experiment on Rattus norvegicus [5] and 46% in the experiment on Rattus norvegicus [7].

Turning to `C[C@@H]1C[C@@H]([C@H](O)CC2CC(=O)NC(=O)C2)/C(=N\O)[C@@H](C)C1`, the IC50 in the experiment on L929 was 86.9 µg/mL (≈ 293 µM); in the experiment with K562, 116 µg/mL (≈ 393 µM); in experiment [1], 177 µM.

`C[C@@H]1C[C@@H]([C@H](O)CC2CC(=O)N(CC(N)=O)C(=O)C2)C(=O)[C@@H](C)C1`: the IC50 in the experiment on L929 worked out at 5.3 µg/mL (≈ 15.7 µM); with K562, 4.6 µg/mL (≈ 13.6 µM); in [1], 21.6 µM.

Consider `CC(=O)O[C@H](CC1CC(=O)NC(=O)C1)[C@@H]1C[C@@H](C)C[C@H](C)C1=O`, for which the IC50 in the experiment on L929 was 9.3 µg/mL (≈ 28.8 µM); with K562, 1.1 µg/mL (≈ 3.4 µM); in [1] it was over 200 µM.

In turn, `CCOC(=O)CN1C(=O)CC(C[C@@H](OC(=O)NC23C[C@H]4C[C@@H](C2)C[C@@H](C3)C4)[C@@H]2C[C@@H](C)C[C@H](C)C2=O)CC1=O` yielded a 50% inhibitory concentration (IC50) in experiment [1] of over 200 µM.

Take `C[C@@H]1C[C@@H]([C@H](O)CC2CC(=O)NC(=O)C2)C(=O)[C@@H](C)C1` [CYCLOHEXIMIDE]: the Ki in [8] was 10.3 µM; in experiment [9], over 200 µM; in [10], 187 µM; in experiment [11], 3.4 µM; in experiment [12], over 200 µM; in experiment [13], over 200 µM. Also, in experiment [14], the Ki is over 200 µM. Also, the IC50 with L929 is under 0.39 µg/mL; in the experiment with K562, under 0.39 µg/mL; in experiment [1] it was 3.6 µM.

For orientation: IC50 means the concentration that gives 50% inhibition. As a reminder, the Ki is a dissociation constant, usually derived from enzyme kinetics or from competition with a known ligand. A high value points to a looser hold on the target.

Source of the values: ChEMBL document CHEMBL1132377 (J Med Chem, 1999).
